# Source: PubChem BioAssay (several laboratories)
# HKDC1 inh: blocks human hexokinase HKDC1 activity; recombinant HKDC1, G6PDH/diaphorase resazurin coupled fluorescence; inhibition, % at 20 µM; 340,000 tested, 0.16% active;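 active = inhibition above about 35% when tested at 20 µM, limit read from the data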;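 note: plate controls were DMSO wells with enzyme for no effect and DMSO wells lacking enzyme for full effect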
# Target sequence (Q2TB90 whole entry, looked up): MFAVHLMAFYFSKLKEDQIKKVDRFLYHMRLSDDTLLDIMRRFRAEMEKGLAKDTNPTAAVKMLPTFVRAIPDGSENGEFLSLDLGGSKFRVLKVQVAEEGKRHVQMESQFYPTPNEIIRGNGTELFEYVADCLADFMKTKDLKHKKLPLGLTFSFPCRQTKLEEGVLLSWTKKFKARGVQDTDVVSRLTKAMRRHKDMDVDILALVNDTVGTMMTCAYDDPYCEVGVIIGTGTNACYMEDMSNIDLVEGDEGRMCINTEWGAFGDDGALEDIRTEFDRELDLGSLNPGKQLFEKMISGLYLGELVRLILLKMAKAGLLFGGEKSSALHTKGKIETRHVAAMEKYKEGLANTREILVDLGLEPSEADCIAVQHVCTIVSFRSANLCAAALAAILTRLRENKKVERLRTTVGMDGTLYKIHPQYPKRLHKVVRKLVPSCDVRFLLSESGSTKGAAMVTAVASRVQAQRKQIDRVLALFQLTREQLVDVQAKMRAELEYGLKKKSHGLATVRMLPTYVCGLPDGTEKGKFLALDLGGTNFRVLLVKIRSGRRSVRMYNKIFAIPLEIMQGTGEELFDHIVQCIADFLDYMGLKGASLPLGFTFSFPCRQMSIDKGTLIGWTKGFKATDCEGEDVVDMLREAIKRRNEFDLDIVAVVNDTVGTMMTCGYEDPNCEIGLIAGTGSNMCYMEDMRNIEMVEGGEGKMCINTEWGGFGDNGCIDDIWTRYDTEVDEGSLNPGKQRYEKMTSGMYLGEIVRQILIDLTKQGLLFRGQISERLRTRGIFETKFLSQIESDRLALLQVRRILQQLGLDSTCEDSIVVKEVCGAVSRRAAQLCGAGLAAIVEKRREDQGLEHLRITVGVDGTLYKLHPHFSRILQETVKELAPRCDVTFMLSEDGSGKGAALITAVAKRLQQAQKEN
#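 Assay system: recombinant HKDC1 hexokinase; detection: coupled resazurin fluorescence, excitation 525 nm, emission 613 nm; benchmarks: DMSO-plus-enzyme-mix negative control, buffer-substituted positive control; compound dosing: single 20 µM dose; schedule: 90 min at room temperature in dark; also added: glucose plus 1 mM ATP as hexokinase substrates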
# VIM-2 inhibitor: blocks Pseudomonas aeruginosa VIM-2 metallo-beta-lactamase. AID 1527. 290,000 tested, 0.89% active. purified VIM-2, nitrocefin hydrolysis, epi-absorbance fluorescence. inhibition, % at 5.6 µM;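 active = inhibition above the mean of all tested compounds plus 3 SD, cutoff set per screening run, cut at about 7.5% in these data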;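 note: red hydrolysis product quenches plate fluorescence so inhibitors raise well fluorescence; 0% = enzyme with DMSO and 100% = DMSO without enzyme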
# ATG4B inhibitor: ATG4B (human) cysteine protease inhibition | 340,000 tested, 0.51% active | ATG4B cleavage of LC3-PLA2, NBD-HPC fluorescence, 1 h | inhibition, % at 8.33 µM | Q9Y4P1 | AID 504462; in the data active = inhibition above about 40%
# MIN6 prolif: inducers of beta-cell replication in MIN6 cells; MIN6 cells proliferation, ATPlite luminescence, 48 h; cells starved in 0.2% serum; 100% = growth in 10% serum; proliferation, % at 10 µM; 330,000 tested, 0.29% active; AID 2380;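 active = compounds whose signal lies at least 3.5 SD above the mean of all wells on their plate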;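 note: 0% = DMSO-treated cells in low-serum medium and 100% = 10% serum control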
# PvdQ acylase: P. aeruginosa PvdQ acylase inhibition; purified PvdQ acylase, fluorescence plate reader; inhibition, % at 10 µM; 340,000 tested, 0.063% active; AID 488965; in the data active = inhibition above about 30%, passing the limit was not always enough;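 note: 0% = vehicle neutral wells and 100% = reference inhibitor wells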
# IMP-1 inh: blocks Pseudomonas aeruginosa IMP-1 metallo-beta-lactamase; inhibition, % at 5.6 µM; 290,000 tested, 0.45% active; purified IMP-1, nitrocefin hydrolysis, epi-absorbance fluorescence; AID 1556;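 active = inhibition above the mean plus 3 SD of all compounds in the same screening run, cut at about 4.5% in these data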;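 note: 0% = IMP-1 with DMSO and 100% = DMSO wells lacking enzyme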
#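 Assay system: purified IMP-1; Quantity: IMP-1 0.2 nM before substrate addition; Medium: HEPES buffer pH 7.1 with ZnSO4 and Brij 35; Incubation: 15 min enzyme–compound preincubation, then 25 min nitrocefin reaction, 25 °C; Signal: fluorescence quenching readout, ex 480/em 530 nm; Controls: DMSO with and without IMP-1; Repeats: singlicate testing.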
# An asterisk follows results filed as active; / = no result given. Sampled rows, rich in hits. Any-hit rate of the full collection: about 2%.
SMILES,HKDC1 inh,VIM-2 inhibitor,ATG4B inhibitor,MIN6 prolif,PvdQ acylase,IMP-1 inh
CC(C)(C)CC(=O)Nc1cccc2c1CCCC2,-1,-1,-4,0,-8,6.9*
Cc1cnc(N)c2c(=O)oc3ccccc3c12,1,8.4*,-13,6,-11,-4
COc1ccc(-c2cc(C(=O)OCC(=O)N(C)C)c3ccccc3n2)cc1,-2,1,-10,0,1,4.7*
O=C(O)C1=C(C(=O)Nc2cc(C(F)(F)F)ccc2Cl)CCCC1,-1,4,1,2,-25,9.9*
CN(Cc1ccc(Br)cc1)C(=O)CCN1C(=O)c2cccc([N+](=O)[O-])c2C1=O,-6,-2,-1,-2,-11,-2
O=C(NCc1cccnc1)C1c2ccccc2C(=O)N1Cc1ccco1 (stereo not drawn),-3,0,-4,-5,-1,4.6*
CCOC(=O)c1oc2ccccc2c1NC(=O)COc1ccc(F)cc1,-10,-2,2,9.7*,13,-4
O=C(C1CCC1)N1CCN(c2ccc(Cl)cc2)CC1,-7,-2,3,0,36*,-2
Cc1nc2ccccc2c(=O)n1/N=C/c1ccc(C(C)C)cc1,8,-1,6,0,-12,-1
O=C1CN(S(=O)(=O)c2cc(C(F)(F)F)ccc2Cl)CCN1,-3,/,-5,1,1,/
COc1ccc(CCNc2c(C)c(C)nc3ncnn23)cc1,-6,8.8*,1,-6,-24,-2
CCCN1C(=O)/C(=C/c2ccncc2)SC1=S,2,-1,5,-1,6,-2
NC(=O)CNC(=O)c1cccc(Cl)c1,-2,-3,5,-1,-13,-1
Oc1ccc(-c2n[nH]c(=S)n2Cc2ccccc2)cc1,-8,11*,-10,-4,-18,-2
COc1ccc(CN2C(=O)c3cccnc3C2Nc2cc(Cl)ccc2OC)cc1 (stereo not drawn),52*,-3,-4,-1,-8,-4
COc1cc(OC)cc(C(=O)N[C@H](C(=O)NC2=NCCS2)C(C)C)c1,-6,/,-12,0,-13,/
Cc1ccc(S(=O)(=O)N2CCC(C(=O)NCCCn3ccnc3)CC2)cc1,-8,-5,5,0,-11,-4
Cc1c(C)n(CCc2ccccc2)c2ncnc(NN)c12,-2,7.8*,-11,-3,-5,1
CCOC(=O)CSc1nnc2c3ccccc3n(CC)c2n1,2,7.9*,-7,-2,-9,-3
COC(=O)c1c(NC(=O)C2SC(=NC3CCCCC3)C(C(N)=O)=C2N)sc2c1CCCC2 (stereo not drawn),-13,-2,6,0,-12,-4
NNC(=O)c1nc[nH]c1C(=O)Nc1ccccn1,-10,-3,-4,-3,-2,7.6*
Cc1cc(C)c2[nH]c(=O)c(CN(Cc3cccnc3)C(=S)NCCCN(C)C)cc2c1,-4,9.3*,-2,1,0,-2
Cc1ccc(C)c(S(=O)(=O)/N=C2\C=C(NS(=O)(=O)c3ccccc3)C(=O)c3ccccc32)c1,21,-6,-4,-4,4,-6
COc1ccc(Nc2nnc(-c3ccncc3)s2)cc1Cl,8,1,-4,-5,-11,17*
CN(C)CCCNCCCNC(=O)/C=N/O,8,-1,4,-2,-8,4.6*
SMILES,HKDC1 inh,VIM-2 inhibitor,ATG4B inhibitor,MIN6 prolif,PvdQ acylase,IMP-1 inh
COc1ccc2c(c1)/C(=N/N1C(=O)c3ccccc3C1=O)C(=O)N2,/,-1,/,-2,/,-1
Cn1c(C(=O)N2CCCCCC2)cc2c(=O)n(C)c3ccccc3c21,2,8.2*,-7,-3,-14,-2
CCOC(=O)C1C(c2ccc(O)c(O)c2)NC(=S)NC1(O)C(F)(F)F (stereo not drawn),-8,-2,2,0,0,-2
CC(=O)c1sc(N/N=C/c2cccc(O)c2)nc1C,2,0,-18,1,0,-2
Cc1csc(NC(=O)CSc2nc3ccccc3s2)n1,5,-1,-4,1,5,4.6*
N=c1c(C(=O)NCC2CCCO2)cc2c(=O)n3ccccc3nc2n1Cc1ccc(Cl)cc1 (stereo not drawn),1,9.9*,0,0,-9,3
COc1ccc(N(CC(=O)N2CCN(C)CC2)S(=O)(=O)c2cc(C)ccc2OC)cc1Cl,-5,-4,-3,-2,-14,-3
CCC(=O)Nc1nc2c(OC)ccc(OC)c2s1,0,-1,-9,-2,-8,4.9*
CNC(=O)C(=O)N/N=C/c1ccc(Br)cc1,-10,-3,-10,-1,-1,-3
O=S(=O)(c1ccc(Cl)c(NC(=S)N/N=C/c2c(F)cccc2F)c1)N1CCOCC1,4,10*,-7,-3,5,-3
CCn1cc(Cl)c(C(=O)Nc2nc3ccccc3n2CCN2CCCCC2)n1,-8,-4,-6,-3,13,-4
CN(C(=O)CSc1nnc(-c2ccncc2)n1Cc1ccccc1)C1CCS(=O)(=O)C1 (stereo not drawn),/,0,/,-4,3,-2
O=C(CCn1c(=O)c2cccn2c2cccnc21)NCc1cccc(Cl)c1,2,-6,-3,8,-9,22*
CCN1CCN(C(=O)c2cc3c(=O)n4ccccc4nc3s2)CC1,-4,12*,-2,-1,-6,-2
OCCN1CCN(c2nc(-c3ccccc3O)nc3ccccc23)CC1,2,11*,-8,3,18,-2
COC(=O)c1cn(NC(=O)c2cccnc2)c(=O)c2ccccc12,-4,-3,-7,4,-6,-4
O=c1c([N+](=O)[O-])cn(Cc2ccccc2)c(=O)n1Cc1ccccc1,2,/,-7,/,-13,/
O=C(CNC(=O)Cc1ccccc1)N=Nc1c(O)[nH]c2ccccc12,-1,-1,-5,0,-7,-4
CC12CCC(=O)N1C(C(=O)Nc1nc3c(F)cc(F)cc3s1)CS2 (stereo not drawn),0,-4,-1,-2,-10,11*
Nc1c(/C=C2/C=CC(=O)C(O)=C2)c(=O)nc2sc(CC(=O)N3CCCCC3)nn12,13,11*,16,-3,-4,-6
CCOC(=O)c1c(-c2ccccc2)oc2ccc(OCC(O)CN(C)C)cc12 (stereo not drawn),6,8.9*,0,0,-10,-3
C[n+]1ccc(/C=C/c2c[nH]c3ccc(F)cc23)cc1,-5,6,-3,-2,-14,4.6*
S=c1[nH]nc(-c2ccc3ccccc3n2)n1-c1cc(Cl)cc(Cl)c1,17,-3,-2,-5,-4,-1
CCSCc1nnc(SCC(=O)Nc2ccc(OC)cc2)n1C,-1,-1,-8,-2,-18,-1
